In brackets after ≈: the same amount, converted by molar mass. Activity calls are given as the source filed them. The calls are words filed in the database; no cut-off is given here.
Key:
[1] = tested on: Mycolicibacterium smegmatis; assay: Antimicrobial activity against Mycobacterium smegmatis incubated for 4 days by broth microdilution method; type: functional
Outline: (§1)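 Broth microdilution in 1/10-strength BHIB+S; 2-fold compound dilution series inoculated with cell suspension. Incubated 4 days; growth scored visually by turbidity. MIC taken as lowest concentration with no turbidity relative to negative control. Each compound run in triplicate.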

MDA-MB-435 = assay: Cytotoxicity against human MDA-MB-435 cells assessed as reduction in cell growth incubated for 72 hrs; type: functional, cell-based; settings: MDA-MB-435, 72 h
Outline: (§2)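 Cells grown in RPMI 1640 with 10% FBS, penicillin and streptomycin at 37 °C, 5% CO2. Log-phase cells trypsinized, washed twice, seeded at about 5,000 per well and left overnight. Compounds in DMSO added for 72 h at 37 °C. Viability read by MTS-type absorbance assay (CellTiter 96 AQueous One). IC50 in μM relative to DMSO control. Vinblastine as positive control.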

HT-29 = assay: Cytotoxicity against human HT-29 cells assessed as reduction in cell growth incubated for 72 hrs; type: functional, cell-based; settings: HT-29, 72 h; outline: as §2
Escherichia coli = assay: Antimicrobial activity against Escherichia coli incubated for 4 days by broth microdilution method; type: functional; outline: as §1
Candida albicans = assay: Antimicrobial activity against Candida albicans incubated for 4 days by broth microdilution method; type: functional; outline: as §1
Staphylococcus aureus = assay: Antimicrobial activity against Staphylococcus aureus incubated for 4 days by broth microdilution method; type: functional; outline: as §1
Aspergillus niger = assay: Antimicrobial activity against Aspergillus niger incubated for 4 days by broth microdilution method; type: functional; outline: as §1

## O=C(O)c1cn(C2CC2)c2cc(N3CCNCC3)c(F)cc2c1=O [CIPROFLOXACIN]
[1]; 96 h
  MIC: 2 µg/mL (≈ 6.04 µM)

## CC[C@]1(O)C[C@@H]2CN(CCc3c([nH]c4ccccc34)[C@@](C(=O)OC)(c3cc4c(cc3OC)N(C)[C@H]3[C@@](O)(C(=O)OC)[C@H](OC(C)=O)[C@]5(CC)C=CCN6CC[C@]43[C@@H]65)C2)C1 [VINBLASTINE]
MDA-MB-435
  IC50: 0.0005 µM
HT-29
  IC50: 0.0045 µM

## COc1cc(O)c2c(c1O)OC[C@@H](Cc1ccc(O)cc1)C2=O
MDA-MB-435
  IC50: > 20 µM
HT-29
  IC50: > 20 µM
Escherichia coli
  MIC: inactive
Candida albicans
  MIC: inactive
[1]
  MIC: inactive
Staphylococcus aureus
  MIC: inactive
Aspergillus niger
  MIC: inactive

## COc1cc(O)c2c(c1OC)OC/C(=C\c1ccc(O)c(O)c1)C2=O
MDA-MB-435
  IC50: 4.6 µM
HT-29
  IC50: > 20 µM
Escherichia coli; 96 h
  MIC: > 93 µg/mL
Candida albicans; 96 h
  MIC: > 93 µg/mL
[1]; 96 h
  MIC: 47 µg/mL (≈ 137 µM)
Staphylococcus aureus; 96 h
  MIC: 93 µg/mL (≈ 270 µM)
Aspergillus niger; 96 h
  MIC: > 93 µg/mL

## CS/C=C/C(=O)OC[C@H](O)c1ccccc1
MDA-MB-435
  IC50: > 20 µM
HT-29
  IC50: > 20 µM
Escherichia coli
  MIC: inactive
Candida albicans
  MIC: inactive
[1]
  MIC: inactive
Staphylococcus aureus
  MIC: inactive
Aspergillus niger
  MIC: inactive

## COc1cc(O)c2c(c1OC)OC/C(=C\c1ccc(O)cc1)C2=O
MDA-MB-435
  IC50: 13.2 µM
HT-29
  IC50: > 20 µM
Escherichia coli
  MIC: inactive
Candida albicans
  MIC: inactive
[1]
  MIC: inactive
Staphylococcus aureus
  MIC: inactive
Aspergillus niger
  MIC: inactive

## COc1c(O)c(O)c2c(c1OC)OC[C@@H](Cc1ccc(O)cc1)C2=O
MDA-MB-435
  IC50: > 20 µM
HT-29
  IC50: > 20 µM
Escherichia coli
  MIC: inactive
Candida albicans
  MIC: inactive
[1]
  MIC: inactive
Staphylococcus aureus
  MIC: inactive
Aspergillus niger
  MIC: inactive

## COc1cc2c(c(O)c1O)C(=O)[C@H](Cc1ccc(O)cc1)CO2
MDA-MB-435
  IC50: > 20 µM
HT-29
  IC50: > 20 µM
Escherichia coli
  MIC: inactive
Candida albicans
  MIC: inactive
[1]
  MIC: inactive
Staphylococcus aureus
  MIC: inactive
Aspergillus niger
  MIC: inactive

## O=C1c2c(O)cc(O)cc2OC[C@H]1Cc1ccc(O)c(O)c1
MDA-MB-435
  IC50: > 20 µM
HT-29
  IC50: > 20 µM
Escherichia coli
  MIC: inactive
Candida albicans
  MIC: inactive
[1]
  MIC: inactive
Staphylococcus aureus
  MIC: inactive
Aspergillus niger
  MIC: inactive

## C[C@@H]1[C@H](O)[C@@H](C)/C=C/C=C/C=C/C=C/C=C/C=C/C=C/[C@H](O[C@@H]2O[C@H](C)[C@@H](O)[C@H](N)[C@@H]2O)C[C@@H]2O[C@](O)(C[C@@H](O)C[C@@H](O)[C@H](O)CC[C@@H](O)C[C@@H](O)CC(=O)O[C@H]1C)C[C@H](O)[C@H]2C(=O)O [AMPHOTERICIN B]
Candida albicans; 96 h
  MIC: 16 µg/mL (≈ 17.3 µM)
Aspergillus niger; 96 h
  MIC: 31 µg/mL (≈ 33.5 µM)

## O=C1/C(=C/c2ccc(O)cc2)COc2cc(O)cc(O)c21
MDA-MB-435
  IC50: > 20 µM
HT-29
  IC50: > 20 µM
Escherichia coli
  MIC: inactive
Candida albicans
  MIC: inactive
[1]
  MIC: inactive
Staphylococcus aureus
  MIC: inactive
Aspergillus niger
  MIC: inactive

## COc1cc(O)c2c(c1OC)OCCC2=O
MDA-MB-435
  IC50: > 20 µM
HT-29
  IC50: > 20 µM
Escherichia coli
  MIC: inactive
Candida albicans
  MIC: inactive
[1]
  MIC: inactive
Staphylococcus aureus
  MIC: inactive
Aspergillus niger
  MIC: inactive

## COc1ccc(C[C@@H]2COc3c(OC)c(OC)cc(O)c3C2=O)cc1O
MDA-MB-435
  IC50: 1.1 µM
HT-29
  IC50: 17.3 µM
Escherichia coli
  MIC: inactive
Candida albicans
  MIC: inactive
[1]
  MIC: inactive
Staphylococcus aureus
  MIC: inactive
Aspergillus niger
  MIC: inactive

## COc1ccc(C[C@@H]2COc3cc(O)cc(O)c3C2=O)cc1O
MDA-MB-435
  IC50: 1 µM
HT-29
  IC50: > 20 µM
Escherichia coli; 96 h
  MIC: > 138 µg/mL
Candida albicans; 96 h
  MIC: > 138 µg/mL
[1]; 96 h
  MIC: 17 µg/mL (≈ 53.7 µM)
Staphylococcus aureus; 96 h
  MIC: > 138 µg/mL
Aspergillus niger; 96 h
  MIC: > 138 µg/mL

## COc1cc(/C=C/C(=O)NCCc2ccc(O)cc2)ccc1O [N-TRANS-FERULOYL TYRAMINE]
MDA-MB-435
  IC50: > 20 µM
HT-29
  IC50: > 20 µM
Escherichia coli
  MIC: inactive
Candida albicans
  MIC: inactive
[1]
  MIC: inactive
Staphylococcus aureus
  MIC: inactive
Aspergillus niger
  MIC: inactive

## O=C1c2c(O)cc(O)cc2OC[C@H]1Cc1ccc(O)cc1
MDA-MB-435
  IC50: > 20 µM
HT-29
  IC50: > 20 µM
Escherichia coli; 96 h
  MIC: > 125 µg/mL
Candida albicans; 96 h
  MIC: > 125 µg/mL
[1]; 96 h
  MIC: 63 µg/mL (≈ 220 µM)
Staphylococcus aureus; 96 h
  MIC: > 125 µg/mL
Aspergillus niger; 96 h
  MIC: > 125 µg/mL

## COc1cc(O)c2c(c1OC)OC[C@@H](Cc1ccc(O)c(O)c1)C2=O
MDA-MB-435
  IC50: > 20 µM
HT-29
  IC50: > 20 µM
Escherichia coli
  MIC: inactive
Candida albicans
  MIC: inactive
[1]
  MIC: inactive
Staphylococcus aureus
  MIC: inactive
Aspergillus niger
  MIC: inactive

## CC1(C)S[C@@H]2[C@H](NC(=O)[C@H](N)c3ccccc3)C(=O)N2[C@H]1C(=O)O [AMPICILLIN]
Escherichia coli; 96 h
  MIC: 8 µg/mL (≈ 22.9 µM)

## COc1cc(O)c2c(c1OC)OC[C@@H](Cc1ccc(O)cc1)C2=O
MDA-MB-435
  IC50: > 20 µM
HT-29
  IC50: > 20 µM
Escherichia coli
  MIC: inactive
Candida albicans
  MIC: inactive
[1]
  MIC: inactive
Staphylococcus aureus
  MIC: inactive
Aspergillus niger
  MIC: inactive

## CN[C@H](CC(C)C)C(=O)N[C@H]1C(=O)N[C@@H](CC(N)=O)C(=O)N[C@H]2C(=O)N[C@H]3C(=O)N[C@H](C(=O)N[C@H](C(=O)O)c4cc(O)cc(O)c4-c4cc3ccc4O)[C@H](O)c3ccc(c(Cl)c3)Oc3cc2cc(c3O[C@@H]2O[C@H](CO)[C@@H](O)[C@H](O)[C@H]2O[C@H]2C[C@](C)(N)[C@H](O)[C@H](C)O2)Oc2ccc(cc2Cl)[C@H]1O [VANCOMYCIN]
Staphylococcus aureus; 96 h
  MIC: 0.25 µg/mL (≈ 0.173 µM)

## COc1cc(O)c2c(c1)OC[C@@](O)(Cc1ccc(O)cc1)C2=O
MDA-MB-435
  IC50: > 20 µM
HT-29
  IC50: > 20 µM
Escherichia coli
  MIC: inactive
Candida albicans
  MIC: inactive
[1]
  MIC: inactive
Staphylococcus aureus
  MIC: inactive
Aspergillus niger
  MIC: inactive

## COc1c(O)cc(O)c2c1OC/C(=C\c1ccc(O)cc1)C2=O
MDA-MB-435
  IC50: > 20 µM
HT-29
  IC50: > 20 µM
Escherichia coli; 96 h
  MIC: > 48 µg/mL
Candida albicans; 96 h
  MIC: > 48 µg/mL
[1]; 96 h
  MIC: 24 µg/mL (≈ 76.4 µM)
Staphylococcus aureus; 96 h
  MIC: > 48 µg/mL
Aspergillus niger; 96 h
  MIC: > 48 µg/mL

## COc1cc2c(cc1O)C[C@]21COc2cc(O)cc(O)c2C1=O
MDA-MB-435
  IC50: > 20 µM
HT-29
  IC50: > 20 µM
Escherichia coli
  MIC: inactive
Candida albicans
  MIC: inactive
[1]
  MIC: inactive
Staphylococcus aureus
  MIC: inactive
Aspergillus niger
  MIC: inactive
